Test results taken from ChEMBL document CHEMBL3352437, “Novel 3,5-bis(arylidene)-4-oxo-1-piperidinyl dimers: structure-activity relationships and potent antileukemic and antilymphoma cytotoxicity” (Eur J Med Chem, 2014).
Active and inactive are the calls of the source. No cut-off for these calls is given here.

Assays:
CCRF-CEM [1] = assay: Antiproliferative activity against human CEM cells after 72 hrs by coulter counting analysis; format: functional, cell-based
Procedure, shortened: (§1)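 Cells exposed to a range of concentrations in RPMI 1640 at 37°C for 72 h. Surviving cells counted by Coulter counter. IC50 taken from concentration-response curves, mean ± SD of at least three independent experiments.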

HCC 2998 = assay: Cytotoxicity against human HCC2998 cells assessed as inhibition of tumor growth after 24 hrs; format: functional, cell-based; settings: HCC 2998, 24 h
MOLT-4 [2] = assay: Ratio of curcumin IC50 to compound IC50 for human Molt4/C8 cells; format: functional; settings: pooled result: one value given for 4 cell lines, strains, targets or settings
SR = assay: Antileukemic activity against human SR cells assessed as inhibition of tumor growth after 24 hrs; format: functional, cell-based
RPMI-8226 = assay: Ratio of melphalan IC50 to compound IC50 for human RPMI8226 cells; format: functional; settings: pooled result: one value given for 3 cell lines, strains, targets or settings
COLO 205 [3] = assay: Cytotoxicity against human COLO205 cells assessed as inhibition of tumor growth after 24 hrs; format: functional, cell-based; settings: COLO 205, 24 h
[4] = Cytotoxicity against human NCI60 cells assessed as inhibition of tumor growth after 24 hrs; format: functional, cell-based; settings: NCI60, 24 h
KM12 = assay: Cytotoxicity against human KM12 cells assessed as inhibition of tumor growth after 24 hrs; format: functional, cell-based; settings: KM12, 24 h
[5] = Cytotoxicity against human HCT15 cells assessed as inhibition of tumor growth after 24 hrs; format: functional, cell-based; settings: HCT-15, 24 h
COLO 205 [6] = assay: Ratio of 5-fluorouracil IC50 to compound IC50 for human COLO205 cells; format: functional; settings: pooled result: one value given for 5 cell lines, strains, targets or settings
K562 = assay: Antileukemic activity against human K562 cells assessed as inhibition of tumor growth after 24 hrs; format: functional, cell-based; settings: K562, 24 h
[7] = Antiproliferative activity against human Molt4/C8 cells after 72 hrs by coulter counting analysis; format: functional, cell-based; settings: MOLT-4, 72 h; procedure, shortened: as §1
SW-620 = assay: Cytotoxicity against human SW620 cells assessed as inhibition of tumor growth after 24 hrs; format: functional, cell-based; settings: SW-620, 24 h
L1210 = assay: Antiproliferative activity against mouse L1210 cells after 72 hrs by coulter counting analysis; format: functional, cell-based; settings: L1210, 72 h
HL-60(TB) = assay: Antileukemic activity against human HL-60(TB) cells assessed as inhibition of tumor growth after 24 hrs; format: functional, cell-based; settings: HL-60, 24 h
MOLT-4 [8] = assay: Ratio of melphalan IC50 to compound IC50 for human Molt4/C8 cells; format: functional; settings: pooled result: one value given for 4 cell lines, strains, targets or settings
HeLa = assay: Antiproliferative activity against human HeLa cells after 72 hrs by coulter counting analysis; format: functional, cell-based; procedure, shortened: as §1
[9] = Antileukemic activity against human RPMI8226 cells assessed as inhibition of tumor growth after 24 hrs; format: functional, cell-based; settings: rpmi-8226
CCRF-CEM [10] = assay: Induction of apoptosis in human CEM T-lymphocytes assessed as late apoptotic at necrotic cell stage at 1 uM after 8 hrs by flow cytometric analysis (reference value: 0%); format: functional
CCRF-CEM [11] = assay: Cytotoxicity against human CEM T-lymphocytes assessed as mitochondrial membrane depolarization at 1 uM after 8 hrs by JC-1 red/green staining analysis; format: functional, cell-based
Procedure, shortened: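 CEM cells (RPMI-1640, 10% FBS, 50,000 per well) were exposed to 1 μM compound for 8 h at 37°C, 5% CO2, in triplicate. They were then stained with 2 μM JC-1; the red signal marks polarized mitochondria and the green signal marks depolarized ones. Green-emitting cells were counted by flow cytometry, about 10,000 events. Controls: untreated, DMSO and CCCP 50 μM.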

[12] = Cytotoxicity against human SupT1 cells assessed as dead cells at 1 uM after 24 hrs; format: functional, SUP-T1
Procedure, shortened: (§2)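 Dienones added as DMSO solutions to cells in RPMI medium and incubated 24 h at 37°C. Cytotoxicity was scored as cell-membrane disruption by propidium iodide staining and expressed as percentage of dead cells, averaged over three independent experiments.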

CCRF-CEM [13] = assay: Induction of apoptosis in human CEM T-lymphocytes assessed as early apoptotic at necrotic cell stage at 1 uM after 8 hrs by flow cytometric analysis (reference value: 4.3%); format: functional
[14] = Cytotoxicity against human 22Rvl cells assessed as dead cells at 1 uM after 24 hrs; format: functional; procedure, shortened: as §2
CCRF-CEM [15] = assay: Induction of apoptosis in human CEM T-lymphocytes assessed as viable cells at 1 uM after 24 hrs by Annexin V/propidium iodide staining-based FITC analysis (reference value: 93.4%); format: functional; settings: read-out: Activity
[16] = Cytotoxicity against human MOLT3 cells assessed as dead cells at 1 uM after 24 hrs; format: functional, MOLT-3; procedure, shortened: as §2
[17] = Cytotoxicity against human HuT-102 cells assessed as dead cells at 1 uM after 24 hrs; format: functional; procedure, shortened: as §2
Jurkat = assay: Cytotoxicity against human Jurkat cells assessed as dead cells at 1 uM after 24 hrs; format: functional; procedure, shortened: as §2
Raji = assay: Cytotoxicity against human Raji cells assessed as dead cells at 1 uM after 24 hrs; format: functional; procedure, shortened: as §2
CCRF-CEM [18] = assay: Induction of apoptosis in human CEM T-lymphocytes assessed as early apoptotic cells at 1 uM after 24 hrs by Annexin V/propidium iodide staining-based FITC analysis (reference value: 5.6%); format: functional
CCRF-CEM [19] = assay: Induction of apoptosis in human CEM T-lymphocytes assessed as necrotic cells at 1 uM after 24 hrs by Annexin V/propidium iodide staining-based FITC analysis (reference value: 0.2%); format: functional
HS27 = assay: Cytotoxicity against human HS27 cells assessed as dead cells at 1 uM after 24 hrs; format: cell-based; settings: hs27, 24 h
Procedure, shortened: (§3)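 Compounds added from DMSO solutions to cells in medium (RPMI; DMEM for Hs-27 fibroblasts) and incubated 24 h at 37°C. Membrane disruption scored by propidium iodide uptake. Result is percentage of dead cells, average of three independent experiments.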

LAPC4 = assay: Cytotoxicity against human LAPC4 cells assessed as dead cells at 1 uM after 24 hrs; format: functional; procedure, shortened: as §2
[20] = Cytotoxicity against human NALM6 cells assessed as dead cells at 1 uM after 24 hrs; format: functional, NALM-6; procedure, shortened: as §2
HCC70 = assay: Cytotoxicity against human HCC70 cells assessed as dead cells at 1 uM after 24 hrs; format: functional; procedure, shortened: as §2
BJAB = assay: Cytotoxicity against human BJAB cells assessed as dead cells at 1 uM after 24 hrs; format: functional; procedure, shortened: as §2
Ramos = assay: Cytotoxicity against human Ramos cells assessed as dead cells at 1 uM after 24 hrs; format: functional; procedure, shortened: as §2
CCRF-CEM [21] = assay: Induction of apoptosis in human CEM T-lymphocytes assessed as viable at necrotic cell stage at 1 uM after 8 hrs by flow cytometric analysis (reference value: 95.7%); format: functional
CCRF-CEM [22] = assay: Cytotoxicity against human CEM cells assessed as dead cells at 1 uM after 24 hrs; format: functional; procedure, shortened: as §2
DU-145 = assay: Cytotoxicity against human DU145 cells assessed as dead cells at 1 uM after 24 hrs; format: functional; procedure, shortened: as §2
CCRF-CEM [23] = assay: Induction of apoptosis in human CEM T-lymphocytes assessed as caspase3 activation at necrotic cell stage at 1 uM after 8 hrs by flow cytometric analysis (reference value: 0%); format: functional
EL4 = assay: Cytotoxicity against mouse EL4 cells assessed as dead cells at 1 uM after 24 hrs; format: functional; procedure, shortened: as §2
YT = assay: Cytotoxicity against human YT cells assessed as dead cells at 1 uM after 24 hrs; format: functional; procedure, shortened: as §2
[24] = Cytotoxicity against human MDA231 cells assessed as dead cells at 1 uM after 24 hrs; format: functional, MDA-MB-231; procedure, shortened: as §2
CCRF-CEM [25] = assay: Induction of apoptosis in human CEM T-lymphocytes assessed as late apoptotic cells at 1 uM after 24 hrs by Annexin V/propidium iodide staining-based FITC analysis (reference value: 0.8%); format: functional
[26] = Cytotoxicity against human MCF10A cells assessed as dead cells at 1 uM after 24 hrs; format: cell-based; settings: mcf-10a; procedure, shortened: as §3
MCF7 = assay: Cytotoxicity against human MCF7 cells assessed as dead cells at 1 uM after 24 hrs; format: functional; procedure, shortened: as §2

SMILES | IC50 (CCRF-CEM [1]) [nM] | IC50 [7] [nM] | IC50 (L1210) [nM] | IC50 (HeLa) [nM] | Activity (CCRF-CEM [10]) [%] | Activity (CCRF-CEM [11]) | Activity [12] [%] | Activity (CCRF-CEM [13]) [%] | Activity [14] [%] | viability at 1 µM (CCRF-CEM [15]) [%] | Activity [16] [%] | Activity [17] [%] | Activity (Jurkat) [%] | Activity (Raji) [%] | Activity (CCRF-CEM [18]) [%] | Activity (CCRF-CEM [19]) [%] | Activity (HS27) [%] | Activity (LAPC4) [%] | Activity [20] [%] | Activity (HCC70) [%] | also measured
COc1cc(/C=C2/CN(C(=O)CC(=O)N3C/C(=C\c4cc(OC)c(OC)c(OC)c4)C(=O)/C(=C/c4cc(OC)c(OC)c(OC)c4)C3)C/C(=C\c3cc(OC)c(OC)c(OC)c3)C2=O)cc(OC)c1OC | 284 | 60 | 214 | 216 | – | – | – | – | – | – | – | – | – | – | – | – | – | – | – | – | IC50 (HCC 2998): 100 nM; Ratio IC50 (MOLT-4 [2]): 66.8; IC50 (SR): 10 nM; Ratio IC50 (RPMI-8226): 1890; IC50 (COLO 205 [3]): 60 nM; IC50 [4]: 50 nM; IC50 (KM12): 40 nM; IC50 [5]: 30 nM; Ratio IC50 (COLO 205 [6]): 141; IC50 (K562): 30 nM; IC50 (SW-620): 50 nM; IC50 (HL-60(TB)): 40 nM; Ratio IC50 (MOLT-4 [8]): 14.2; IC50 [9]: 50 nM
COc1ccc(/C=C2\CN(C(=O)C(=O)N3C/C(=C\c4ccc(OC)c(OC)c4)C(=O)/C(=C/c4ccc(OC)c(OC)c4)C3)C/C(=C\c3ccc(OC)c(OC)c3)C2=O)cc1OC | 4360 | 779 | 6310 | 4430 | 0 | Active | 33 | 9 | 38.2 | 15.4 | 31.8 | 50.9 | 84.8 | 56.3 | 12.8 | 33.8 | 10.2 | 35.4 | 60.7 | 3.9 | Activity (BJAB): 62.8%; Activity (Ramos): 87.4%; Activity (CCRF-CEM [21]): 91%; Activity (CCRF-CEM [22]): 88.1%; Activity (DU-145): 45.7%; Activity (CCRF-CEM [23]): 0%; Activity (EL4): 46.5%; Activity (YT): 39.2%; Activity [24]: 4.6%; Activity (CCRF-CEM [25]): 38%; Activity [26]: 5.8%; Activity (MCF7): 17.7%
COc1ccc(/C=C2/CN(C(=O)CC(=O)N3C/C(=C\c4ccc(OC)c(OC)c4)C(=O)/C(=C/c4ccc(OC)c(OC)c4)C3)C/C(=C\c3ccc(OC)c(OC)c3)C2=O)cc1OC | 348 | 388 | 378 | 370 | 0 | Active | 31 | 12.3 | 2 | 2.5 | 2.6 | 51.6 | 83.9 | 50.8 | 70.2 | 3.9 | 6.4 | 20.6 | 63.9 | 2.1 | Activity (BJAB): 61%; Activity (Ramos): 88.6%; Activity (CCRF-CEM [21]): 87.7%; Activity (CCRF-CEM [22]): 77.6%; Activity (DU-145): 67.4%; Activity (CCRF-CEM [23]): 0%; Activity (EL4): 43.7%; Activity (YT): 32.3%; Activity [24]: 1.8%; Activity (CCRF-CEM [25]): 23.3%; Activity [26]: 6.1%; Activity (MCF7): 23%
